Source: PubChem (several laboratories)
The sample as a whole holds a higher share of hits than the screen did.
TRPML3 ag – agonists of human TRPML3 channel; Q8TDD5; activation, % at 3 µM; HEK293 TRPML3-YFP, Fluo-8 calcium fluorescence; 100% = the carbachol control signal; 220,000 tested, 0.29% active;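 active means activation above its plate's cutoff, the mean activation of the plate's test wells plus 3 SD, cut at about 12% in these data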;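 further: 0% = DMSO only wells and 100% = carbachol wells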
Target sequence (Q8TDD5 whole entry, looked up): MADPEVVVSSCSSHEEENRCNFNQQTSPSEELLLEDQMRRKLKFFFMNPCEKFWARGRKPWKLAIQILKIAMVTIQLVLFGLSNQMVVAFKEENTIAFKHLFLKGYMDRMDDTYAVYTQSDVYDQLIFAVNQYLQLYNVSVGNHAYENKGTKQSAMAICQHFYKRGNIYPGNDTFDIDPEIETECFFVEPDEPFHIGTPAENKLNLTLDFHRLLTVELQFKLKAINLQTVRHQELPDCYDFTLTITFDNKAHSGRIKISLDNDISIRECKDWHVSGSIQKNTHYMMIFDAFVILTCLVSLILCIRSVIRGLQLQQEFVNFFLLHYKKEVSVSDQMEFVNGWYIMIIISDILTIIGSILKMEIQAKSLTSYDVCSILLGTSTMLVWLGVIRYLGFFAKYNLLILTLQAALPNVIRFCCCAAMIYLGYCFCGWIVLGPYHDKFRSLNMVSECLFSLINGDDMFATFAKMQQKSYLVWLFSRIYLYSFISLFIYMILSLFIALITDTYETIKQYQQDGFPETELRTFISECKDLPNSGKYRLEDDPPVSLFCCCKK
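Material: TRPML3-YFP stable HEK293 cells | Dosing: One concentration, 3 µM nominal, 0.3% DMSO | Timing: 125 s total fluorescence read per well | Technique: Fluo-8 calcium dye fluorescence, ex 470-495, em 515-575 nm | Measure: Percent activation from peak-to-basal fluorescence ratio, scaled between DMSO and carbachol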
ROMK primary – modulates human ROMK potassium channel activity | P48048 | 130,000 tested, 2% active | B-score at 10 µM | Tet-inducible ROMK, thallium flux fluorescence; actives lie on both sides | AID 1918;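 active means signal ratio slope over the read window, or its plate-corrected B-score, at least 3 SD from the plate mean, either direction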;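 further: B-score of the F/F0 ratio slope over 7 to 12 s after thallium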
Biofilm kill mix – mixture kills Candida albicans biofilm cells. C. albicans biofilm persisters + clotrimazole, fluorescence viability; primary screen in compound mixtures of four per well. inhibition, % at 7.6 µM. 120,000 tested, 0.02% active. AID 1242;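 active means inhibition above 30.3% in the primary screen of four-compound pools, then above 30% when the compound was retested; inconclusive means passed the primary limit but could not be retested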;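 further: compounds exposed to preformed 24 h biofilms for 48 h; 0% = untreated biofilm control and 100% = clotrimazole plus chlorhexidine kill blank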
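Test system: C. albicans biofilms. Buffer or medium: RPMI/MOPS medium, pH 7.0. Timing: 48 h compound exposure at 37 °C. Technique: Alamar Blue fluorescence. Evaluation: percent inhibition of biofilm viability.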
ABCG2 inh – blocks JC-1 efflux by human ABCG2 transporter | AID 1325 | IgMXP3 cells, flow cytometry | 190,000 tested, 0.1% active | Q9UNQ0 | inhibition, % at 6.6 µM;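 active means inhibition above 80%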;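 further: 0% = DMSO and 100% = nicardipine control wells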
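System: two drug-resistant human cell lines, ABCG2 and ABCB1; controls: nicardipine high and DMSO low controls; times: 10 min exposure at 25 °C with rotation, no wash; detection: flow cytometry of retained JC-1 fluorescence; read-out basis: percent efflux inhibition, scaled nicardipine 100% to DMSO 0%; doses: one concentration, 6.6 µM final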
ABCB1 block – human ABCB1 inhibition, ABCG2 as counter-screen. P08183. CCRF-Adr cells, JC-1 efflux, flow cytometry. inhibition, % at 6.6 µM. 190,000 tested, 0.067% active. AID 1326; in the data active means inhibition above about 40%;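 further: 0% = vehicle and 100% = reference inhibitor; higher value means more JC-1 retained so stronger ABCB1 efflux block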
TRPN1 ag – zebrafish TRPN1 (NompC) channel agonism; HEK293 zebrafish TRPN1-YFP, Fluo-8 calcium fluorescence; 100% = response to 87 µM carbachol; activation, % at 3 µM; 220,000 tested, 0.18% active;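 active means activation above its plate's cutoff, the mean activation of test wells on that plate plus 3 SD, cut at about 19% in these data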;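 further: 0% = DMSO alone and 100% = 87 µM carbachol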
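Control set: carbachol 87 µM as high control, DMSO as low control; system: HEK293 stable line with zebrafish TRPN1-YFP; read-out: % activation versus carbachol response; detection: intracellular calcium fluorescence with Fluo-8; doses: single test compound dose, 3 µM nominal, 0.3% DMSO; schedule: dye 1 h 37 °C plus 30 min RT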
ROMK hit retest – retested hit modulating human ROMK potassium channel. AID 1917. normalized thallium flux (F/F0 slope) at 10 µM. 3,000 tested, 54% active. ROMK thallium flux, fluorescence ratio; stronger effect = lower value. shares compounds with ROMK primary;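 active means Flux at 10 µM at least 3 SD below or above vehicle control mean in one or both replicates; inconclusive means no clear call, values can overlap the other calls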
The depositor's hits bear a star; u = inconclusive; x = not tested or not shown.

SMILES	TRPML3 ag	ROMK primary	Biofilm kill mix	ABCG2 inh	ABCB1 block	TRPN1 ag	ROMK hit retest
CC(C)(C)NC(=O)COC(=O)c1snc(C(=O)NC2CCCCC2)c1N	3	-3.8*	x	5	0	9	0.072
Cc1cccc(C)c1NC(=O)CSc1nnc(C)n1CC1CCCO1 (centres undefined)	0	1	14	0	0	1	x
Cc1nc2ccccc2nc(=O)c1NNc1ccccc1	0	6.4*	14	10	1	1	u
COc1ccc(/C=N/NC(=O)c2nc(Cl)c(Cl)c(N)c2Cl)cc1COc1ccc(F)cc1F	0	x	x	0	0	-1	x
Cc1nn(-c2ccccc2)c(N2CCCC2)c1/C=C1\N=C(c2ccccc2)OC1=O	1	-0.35	8	2	1	1	x
O=C(O)CCCCCN1C(=O)/C(=C/c2ccncc2)SC1=S	1	-4.2*	-14	0	0	1	0.048*
COC(=O)CSc1nc(C)cc(C(F)(F)F)c1C#N	1	x	x	3	0	-1	0.073
Cn1cc([N+](=O)[O-])c(C(=O)NCc2cc3cc(Cl)ccc3[nH]2)n1	0	3.4*	8	33	11	1	0.092
Cc1c(N2C(=O)/C(=C\C3CC=CCC3)SC2=S)c(=O)n(-c2ccccc2)n1C (centres undefined)	1	-6.6*	7	0	0	-1	0.038*
CCCCN(C)CCC(=O)Nc1ccc2c(c1)CCC2	2	-0.11	7	2	0	0	x
CCCc1[nH]nc2c1C(c1ccoc1)C(C#N)=C(N)O2 (centres undefined)	0	-3.7*	-2	1	2	-1	0.052*
O=C(NCc1ccccn1)c1cccc(NS(=O)(=O)c2ccccc2F)c1	0	0.51	12	10	5	1	x
Cc1cccc(NC(=O)c2ccc(CN3CCN(Cc4ccccc4)CC3)cc2)c1	5	-2.1*	14	3	2	7	u
Cc1ccc(S(=O)(=O)CC(=O)c2ccc([N+](=O)[O-])cc2)cc1	1	x	18	x	x	1	0.089
COC(=O)CCC(=O)Nc1sc2c(c1C#N)CCCC2	0	5.9*	x	1	0	0	0.089
CCOC(=O)N1CCN(c2nc(-c3ccc(F)cc3)cs2)CC1	-1	-2.6*	x	17	0	0	u
CCOC(=O)CS(=O)(=O)c1nc(-c2ccccc2)cc(C(F)(F)F)n1	-1	-4.5*	13	13	0	10	0.059*
COc1ccccc1N1CCN(c2nnc(-c3ccc(F)cc3)c3ccccc23)CC1	1	x	x	0	0	1	x
CCOC(=O)c1c(CSc2nc(C)cc(C)c2C#N)n(C)c2cc(Br)c(OC(C)=O)cc12	1	x	18	-1	0	0	x
COc1ccc(CCNC(=O)CN(c2cccc([N+](=O)[O-])c2)S(C)(=O)=O)cc1OC	0	-0.047	11	0	0	-1	0.082
COc1ccc(CNC(=O)C(C)Sc2ccc(C)cc2)cc1 (centres undefined)	-1	-0.58	43	0	0	-2	x
CCCCN(CC)c1nc(N)c(C#N)c(CC#N)c1C#N	0	-3.1*	x	0	0	0	0.055*
NCCc1c(-c2ccccc2)n(-c2ccccc2)c2ccccc12	2	-3.4*	13	1	1	3	0.061*
COc1ccc(S(=O)(=O)NCC(c2cccnc2)N2CCN(c3ccc(F)cc3)CC2)cc1C (centres undefined)	0	-3.8*	x	29	6	-2	0.074
Cc1ccc(-c2nc3c(c(=O)[nH]c(=O)n3CC(C)C)n2CC(C)C)cc1[N+](=O)[O-]	0	-3.6*	3	10	5	0	0.056*
SMILES	TRPML3 ag	ROMK primary	Biofilm kill mix	ABCG2 inh	ABCB1 block	TRPN1 ag	ROMK hit retest
CCCN(CCC)C(=O)CSc1nc2c(sc(=S)n2-c2ccc(OCC)cc2)c(=O)[nH]1	0	-1.1	12	-5	-1	-2	x
COC1=C(N)C(=O)c2nc(-c3nc(C(=O)O)c(C)c(-c4ccc(OC)c(OC)c4O)c3N)ccc2C1=O	1	x	26	5	7	0	0.057*
COc1ccc(N2CC(C(=O)Nc3nnc(SCc4ccccn4)s3)CC2=O)cc1 (centres undefined)	0	x	1	-7	-1	0	x
Cc1nc(-c2ccccc2)nc2[nH]c(-c3ccccc3)cc(=O)c12	-1	0.94	x	9	2	0	x
CC(C)(C)NCC(O)COc1ccccc1C(C)(C)C (centres undefined)	2	-3.8*	-3	1	0	1	0.078
O=C(/C(=C/c1ccc(Cl)cc1)c1nc2ccccc2[nH]1)c1cccs1	1	-5.4*	x	0	0	-1	0.057*
CCn1c(SCC(=O)N(C)c2c(N)n(Cc3ccccc3)c(=O)[nH]c2=O)nc2ccccc21	0	x	2	x	x	-1	x
c1coc(CNc2ncnc3c2oc2ccccc23)c1	0	-3.5*	x	1	0	3	0.061*
Cc1ccc(SC(C)C(=O)NCc2ccncc2)cc1 (centres undefined)	1	2.5*	6	1	0	1	0.084
Cc1[nH]c2ccccc2c1C(=O)CN1CC(C)OC(C)C1 (centres undefined)	1	x	15	x	x	0	x
CC1CN(c2ccc([N+](=O)[O-])c(NCCOc3ccccc3)c2)CCN1 (centres undefined)	1	-2.5*	41	1	0	5	0.062*
COc1cc(/C=N/NC2=NC(C)(C)Cc3ccccc32)cc(OC)c1OC	-1	0.067	30	3	1	-2	x
COc1cc2oc3ccccc3c2cc1N(CC(=O)N(C)C)S(=O)(=O)c1ccc(C)cc1	1	0.01	x	-3	-3	-1	x
C/C(=N\NC(=O)COc1ccccc1[N+](=O)[O-])c1cccs1	2	1.4*	6	3	0	3	0.085
Cc1cc(C(=O)NC(Cc2ccccc2)C(=O)O)c(C)o1 (centres undefined)	1	-0.17	16	x	x	0	x
CCn1c(COc2c(C)cccc2C)nnc1SCC(=O)N1CCN(c2ccccc2)CC1	2	x	x	4	1	7	x
O=C(NC1CCCCC1)c1sc(N2CCOCC2)nc1-c1ccccc1	0	x	7	16	2	-1	x
CSc1ccccc1NC(=O)Cn1nc([N+](=O)[O-])cc1C	0	-0.001	18	0	0	0	x
COc1ccc(-c2nc(C)c(C(C)=O)n2O)cc1[N+](=O)[O-]	1	-0.25	8	1	0	-1	x
O=C(CN1c2ccccc2Sc2ccccc21)NNC(=O)Nc1cccc(Cl)c1	0	0.53	15	x	x	0	x
